≈ marks a conversion by molar mass, not a printed value. Calls of active or inactive are those of the source. The rule behind the calls is not given here.
Key:
Staphylococcus aureus [1] = experiment: Antimicrobial activity against methicillin-resistant Staphylococcus aureus isolate 72754 by broth microdilution method; format: functional
Outline: (§1)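 MRSA clinical isolates from Guangzhou Liuhuaqiao Hospital, China. Tested by two-fold broth dilution in Mueller-Hinton broth from a top concentration of 64 µg/ml. Compound in DMSO was added to culture at 5 × 10^5 cells/ml and serially halved. Plates were incubated at 37 °C overnight with OD600 read-out. MIC came from ≥2 independent experiments.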

Staphylococcus aureus [2] = experiment: Antimicrobial activity against methicillin-resistant Staphylococcus aureus isolate 071843 by broth microdilution method; format: functional; outline: as §1
Staphylococcus aureus [3] = experiment: Antimicrobial activity against methicillin-resistant Staphylococcus aureus isolate 82731 by broth microdilution method; format: functional; outline: as §1
Staphylococcus aureus [4] = experiment: Antimicrobial activity against methicillin-resistant Staphylococcus aureus isolate 071429 by broth microdilution method; format: functional; outline: as §1
Staphylococcus aureus [5] = experiment: Antimicrobial activity against methicillin-resistant Staphylococcus aureus isolate 83160 by broth microdilution method; format: functional; outline: as §1
Staphylococcus aureus [6] = experiment: Antimicrobial activity against methicillin-resistant Staphylococcus aureus isolate 82896 by broth microdilution method; format: functional; outline: as §1
Staphylococcus aureus [7] = experiment: Antimicrobial activity against methicillin-resistant Staphylococcus aureus isolate 82924 by broth microdilution method; format: functional; outline: as §1
Escherichia coli [8] = experiment: Inhibition of Escherichia coli DNA gyrase supercoiling activity using pHOT1 DNA as substrate at 1 uM after 60 mins by agarose gel electrophoretic analysis
Outline: (§2)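 Supercoiling assay with 1 U DNA gyrase (E. coli or S. aureus) and 0.5 µg relaxed pHOT1 DNA in Tris–HCl pH 7.5 buffer (KCl, MgCl2, DTT, spermidine, 1 mM ATP, glycerol, BSA), ± compound, 37 °C for 60 min. Stopped with proteinase K, run on 1% agarose in TAE at 3 V/cm, stained with Gel Red and imaged under UV.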

Escherichia coli [9] = experiment: Inhibition of Escherichia coli DNA gyrase supercoiling activity using pHOT1 DNA as substrate at 100 uM after 60 mins by agarose gel electrophoretic analysis; outline: as §2
[10] = target: DNA gyrase (Staphylococcus aureus) (UniProt P0A0K8+P20831); experiment: Inhibition of Staphylococcus aureus DNA gyrase supercoiling activity using pHOT1 DNA as substrate at 125 uM after 60 mins by agarose gel electrophoretic analysis; format: protein-complex assay; outline: as §2
Chain of DNA gyrase (Staphylococcus aureus) (P0A0K8 2-644 limits assumed): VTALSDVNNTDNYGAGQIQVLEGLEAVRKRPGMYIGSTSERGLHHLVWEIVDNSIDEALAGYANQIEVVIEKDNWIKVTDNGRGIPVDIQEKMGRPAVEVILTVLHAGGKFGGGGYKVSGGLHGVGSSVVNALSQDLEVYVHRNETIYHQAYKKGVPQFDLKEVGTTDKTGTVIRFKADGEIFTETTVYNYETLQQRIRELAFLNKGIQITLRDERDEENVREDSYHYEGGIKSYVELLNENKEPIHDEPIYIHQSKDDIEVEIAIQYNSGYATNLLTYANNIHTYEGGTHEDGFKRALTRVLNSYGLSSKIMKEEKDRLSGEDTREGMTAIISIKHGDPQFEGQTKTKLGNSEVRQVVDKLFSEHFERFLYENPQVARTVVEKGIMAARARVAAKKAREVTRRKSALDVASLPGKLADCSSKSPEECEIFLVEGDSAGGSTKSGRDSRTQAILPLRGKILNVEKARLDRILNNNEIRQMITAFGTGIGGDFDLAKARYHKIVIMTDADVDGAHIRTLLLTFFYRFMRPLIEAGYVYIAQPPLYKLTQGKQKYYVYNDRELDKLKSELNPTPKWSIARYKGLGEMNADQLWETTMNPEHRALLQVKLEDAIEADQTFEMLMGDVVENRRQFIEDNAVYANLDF
Chain of DNA gyrase (Staphylococcus aureus) (P20831 whole entry partner): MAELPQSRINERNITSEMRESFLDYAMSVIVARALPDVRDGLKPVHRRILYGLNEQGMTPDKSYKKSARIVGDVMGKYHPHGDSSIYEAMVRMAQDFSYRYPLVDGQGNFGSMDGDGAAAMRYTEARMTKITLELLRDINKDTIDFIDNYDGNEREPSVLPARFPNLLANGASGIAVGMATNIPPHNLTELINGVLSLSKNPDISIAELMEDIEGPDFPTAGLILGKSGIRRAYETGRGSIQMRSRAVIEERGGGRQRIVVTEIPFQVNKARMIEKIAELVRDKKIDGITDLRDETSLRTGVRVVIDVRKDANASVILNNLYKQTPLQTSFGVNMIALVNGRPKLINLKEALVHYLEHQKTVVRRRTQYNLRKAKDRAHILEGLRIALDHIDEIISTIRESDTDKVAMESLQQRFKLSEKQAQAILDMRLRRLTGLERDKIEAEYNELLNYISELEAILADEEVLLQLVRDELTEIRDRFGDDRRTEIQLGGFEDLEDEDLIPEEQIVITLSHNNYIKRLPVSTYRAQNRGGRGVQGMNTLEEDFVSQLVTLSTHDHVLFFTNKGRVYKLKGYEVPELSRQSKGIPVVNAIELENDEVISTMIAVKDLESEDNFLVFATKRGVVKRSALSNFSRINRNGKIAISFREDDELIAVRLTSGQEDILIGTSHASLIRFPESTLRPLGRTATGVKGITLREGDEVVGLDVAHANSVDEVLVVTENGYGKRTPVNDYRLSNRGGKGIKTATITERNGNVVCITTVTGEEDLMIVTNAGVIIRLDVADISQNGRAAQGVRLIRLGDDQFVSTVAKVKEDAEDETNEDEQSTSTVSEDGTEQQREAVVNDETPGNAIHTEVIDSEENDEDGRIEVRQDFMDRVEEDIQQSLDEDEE

Staphylococcus aureus [11] = experiment: Inhibition of Staphylococcus aureus topoisomerase 4-mediated relaxation of supercoiled pBR322 DNA at 1 uM after 30 mins by agarose gel electrophoretic analysis
Outline: (§3)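 Relaxation assay with 1 U Topo IV and 0.5 µg supercoiled pBR322 DNA in HEPES–KOH pH 7.6 buffer (potassium glutamate, magnesium acetate, DTT, 1 mM ATP, BSA), 37 °C for 30 min. Stopped with chloroform/iso-amyl alcohol (24:1), then run on 1% agarose gel in TAE at 5 V/cm.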

Staphylococcus aureus [12] = experiment: Inhibition of Staphylococcus aureus topoisomerase 4-mediated relaxation of supercoiled pBR322 DNA at 25 uM after 30 mins by agarose gel electrophoretic analysis; outline: as §3
Escherichia coli [13] = experiment: Inhibition of Escherichia coli topoisomerase 4-mediated relaxation of supercoiled pBR322 DNA at 125 uM after 30 mins by agarose gel electrophoretic analysis; outline: as §3
Escherichia coli [14] = experiment: Inhibition of Escherichia coli topoisomerase 4 assessed as decatenation of kDNA at 25 uM after 30 mins by electrophoresis
Outline: (§4)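 Decatenation assay with 1 U Topo IV and 200 ng catenated kDNA in HEPES–KOH pH 7.6 buffer (potassium glutamate, magnesium acetate, DTT, 1 mM ATP, BSA), 37 °C for 30 min. Stopped with chloroform/iso-amyl alcohol (24:1), then run on 1% agarose gel in TAE at 10 V/cm.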

Staphylococcus aureus [15] = experiment: Inhibition of Staphylococcus aureus topoisomerase 4 assessed as decatenation of kDNA at 125 uM after 30 mins by electrophoresis; outline: as §4
Staphylococcus aureus [16] = experiment: Ratio of MIC for vancomycin to compound for methicillin-resistant Staphylococcus aureus ATCC 43300 by broth microdilution method; format: functional
Escherichia coli [17] = experiment: Antimicrobial activity against Escherichia coli ATCC 25922 by two fold microdilution method; format: functional
Outline: (§5)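 Two-fold broth microdilution in Mueller-Hinton broth. Compound in DMSO added to bacterial culture at 5 × 10^5 cells/ml, starting at 64 µg/ml, then serially doubled down. Incubated at 37 °C overnight and read as OD600. MIC taken as the minimum inhibitory concentration, obtained in at least two independent experiments.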

[18] = test system: Salmonella enterica subsp. enterica serovar Paratyphi B; experiment: Antimicrobial activity against Salmonella paratyphi B CMCC 50094 by two fold microdilution method; format: functional
Outline: (§6)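 Two-fold serial dilution in Mueller-Hinton broth, starting at 64 µg/ml. Compound was added as a DMSO solution to bacterial culture at 5 × 10^5 cells/ml, then double-diluted. Plates were incubated overnight at 37 °C and OD600 was read. MIC was taken from at least two independent experiments.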

Pseudomonas aeruginosa = experiment: Antimicrobial activity against Pseudomonas aeruginosa ATCC 27853 by two fold microdilution method; format: functional; outline: as §5
Streptococcus = experiment: Antimicrobial activity against hemolytic Streptococcus Group B CMCC 32210 by two fold microdilution method; format: functional; outline: as §5
Staphylococcus aureus [19] = experiment: Antimicrobial activity against Staphylococcus aureus ATCC 25923 by two fold microdilution method; format: functional; outline: as §6
[20] = test system: Staphylococcus epidermidis; experiment: Antimicrobial activity against Staphylococcus epidermidis ATCC 12228 by two fold microdilution method; format: functional; outline: as §5
Enterococcus faecalis = experiment: Antimicrobial activity against Enterococcus faecalis ATCC 29212 by two fold microdilution method; format: functional; outline: as §5
Candida albicans = experiment: Antifungal activity against Candida albicans ATCC 10231 by two fold microdilution method; format: functional
Staphylococcus aureus [21] = experiment: Antimicrobial activity against methicillin-resistant Staphylococcus aureus ATCC 43300 by two fold microdilution method; format: functional; outline: as §6
Staphylococcus aureus [22] = experiment: Antimicrobial activity against methicillin-resistant Staphylococcus aureus isolate 80754 by broth microdilution method; format: functional; outline: as §1
Staphylococcus aureus [23] = experiment: Antimicrobial activity against methicillin-resistant Staphylococcus aureus isolate 7365 by broth microdilution method; format: functional; outline: as §1
Staphylococcus aureus [24] = experiment: Antimicrobial activity against methicillin-resistant Staphylococcus aureus isolate 0441 by broth microdilution method; format: functional; outline: as §1
Staphylococcus aureus [25] = experiment: Antimicrobial activity against methicillin-resistant Staphylococcus aureus isolate 071410 by broth microdilution method; format: functional; outline: as §1

## CCOC(=O)c1c2c(n3cc(Br)ccc13)C(=O)c1ncccc1C2=O
Staphylococcus aureus [1]
  MIC: 0.016 µg/mL (≈ 0.0401 µM)
Staphylococcus aureus [2]
  MIC: 0.016 µg/mL (≈ 0.0401 µM)
Staphylococcus aureus [3]
  MIC: 0.016 µg/mL (≈ 0.0401 µM)
Staphylococcus aureus [4]
  MIC: 0.016 µg/mL (≈ 0.0401 µM)
Staphylococcus aureus [5]
  MIC: 0.016 µg/mL (≈ 0.0401 µM)
Staphylococcus aureus [6]
  MIC: 0.032 µg/mL (≈ 0.0802 µM)
Staphylococcus aureus [7]
  MIC: 0.032 µg/mL (≈ 0.0802 µM)
Escherichia coli [8]
  inhibition: 78%
Escherichia coli [9]
  inhibition: 98%
[10]
  inhibition: inactive
Staphylococcus aureus [11]
  inhibition: Active
Staphylococcus aureus [12]
  inhibition: Active
Escherichia coli [13]
  inhibition: inactive
Escherichia coli [14]
  inhibition: Active
Staphylococcus aureus [15]
  inhibition: 84%
Staphylococcus aureus [16]
  Ratio: 16
Escherichia coli [17]
  MIC: > 64 µg/mL
[18]
  MIC: 64 µg/mL (≈ 160 µM)
Pseudomonas aeruginosa
  MIC: > 64 µg/mL
Streptococcus
  MIC: 0.031 µg/mL (≈ 0.0777 µM)
Staphylococcus aureus [19]
  MIC: 0.063 µg/mL (≈ 0.158 µM)
[20]
  MIC: 0.063 µg/mL (≈ 0.158 µM)
Enterococcus faecalis
  MIC: 0.016 µg/mL (≈ 0.0401 µM)
Candida albicans
  MIC: > 64 µg/mL
Staphylococcus aureus [21]
  MIC: 0.063 µg/mL (≈ 0.158 µM)
Staphylococcus aureus [22]
  MIC: 0.063 µg/mL (≈ 0.158 µM)
Staphylococcus aureus [23]
  MIC: 0.063 µg/mL (≈ 0.158 µM)
Staphylococcus aureus [24]
  MIC: 0.032 µg/mL (≈ 0.0802 µM)
Staphylococcus aureus [25]
  MIC: 0.032 µg/mL (≈ 0.0802 µM)

From ChEMBL document CHEMBL1828603, “Synthesis, antimicrobial activity and possible mechanism of action of 9-bromo-substituted indolizinoquinoline-5,12-dione derivatives” (2011)
